In ChEMBL document CHEMBL1144027, “Synthesis and antimycobacterial evaluation of newer 1-cyclopropyl-1,4-dihydro-6-fluoro-7-(substituted secondary amino)-8-methoxy-5-(sub)-4-oxoquinoline-3-carboxylic acids” (Bioorg Med Chem, 2008) one finds MIC data, which are given here for 24 molecules.

≈ marks a conversion by molar mass, not a printed value.

The test deals with Mycobacterium tuberculosis. The test is described as follows: Antimycobacterial activity against multidrug resistant Mycobacterium tuberculosis by agar dilution method. In kind it is functional. The gist of the method: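 Agar dilution MIC on Middlebrook 7H11 agar with OADC, following the NCCLS-recommended approach, run in duplicate. The MDR clinical isolate was resistant to isoniazid, rifampicin, ethambutol and ofloxacin.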
Background: Agar dilution tests growth on a series of plates holding different concentrations.
The MIC is the lowest concentration that inhibits growth of the organism. A high value points to a need for much substance. Consider `COc1c(N2CCN(Cc3ccc4c(c3)OCO4)CC2)c(F)c([N+](=O)[O-])c2c(=O)c(C(=O)O)cn(C3CC3)c12`, for which the minimal inhibitory concentration (MIC) is 0.35 µM (≈ 0.189 µg/mL). `COc1c(N2CCn3cc(C(=O)O)nc3C2)c(F)cc2c(=O)c(C(=O)O)cn(C3CC3)c12`: inhibition of growth (MIC) required 1.76 µM (≈ 0.779 µg/mL). Consider `COc1c(N2CC(C)OC(C)C2)c(F)c([N+](=O)[O-])c2c(=O)c(C(=O)O)cn(C3CC3)c12` (centres undefined), for which it took 1.79 µM (≈ 0.779 µg/mL) to inhibit growth (MIC).

Regarding `COc1c(N2CCC3(CC2)OCCO3)c(F)c([N+](=O)[O-])c2c(=O)c(C(=O)O)cn(C3CC3)c12`, the MIC came out at 0.41 µM (≈ 0.19 µg/mL).

In the case of `COc1c(N2CC(C)OC(C)C2)c(F)cc2c(=O)c(C(=O)O)cn(C3CC3)c12` (centres undefined), the minimum inhibitory concentration (MIC) came to 3.99 µM (≈ 1.56 µg/mL). Then `COc1c(N2COCC2(C)C)c(F)cc2c(=O)c(C(=O)O)cn(C3CC3)c12`, with 2.07 µM (≈ 0.779 µg/mL); and `COc1c(N2COCC2(C)C)c(F)c([N+](=O)[O-])c2c(=O)c(C(=O)O)cn(C3CC3)c12`, with 0.93 µM (≈ 0.392 µg/mL). The molecule `COc1c(N2CCNC(C)C2)c(F)cc2c(=O)c(C(=O)O)cn(C3CC3)c12` (centres undefined) [GATIFLOXACIN] had an MIC of 8.34 µM (≈ 3.13 µg/mL). The same measure for `COc1c(N2CCN(C)C(c3ccccc3)C2)c(F)c([N+](=O)[O-])c2c(=O)c(C(=O)O)cn(C3CC3)c12` (centres undefined): 3.14 µM (≈ 1.56 µg/mL). Then `COc1ccc(CC2C3=C(CCCC3)CCN2c2c(F)c(N)c3c(=O)c(C(=O)O)cn(C4CC4)c3c2OC)cc1` (centres undefined), with 2.85 µM (≈ 1.56 µg/mL); and `COc1c(N2CCSCC2)c(F)c([N+](=O)[O-])c2c(=O)c(C(=O)O)cn(C3CC3)c12`, with 1.84 µM (≈ 0.779 µg/mL); and `COc1ccc(CC2C3=C(CCCC3)CCN2c2c(F)cc3c(=O)c(C(=O)O)cn(C4CC4)c3c2OC)cc1` (centres undefined), with 1.46 µM (≈ 0.778 µg/mL).

The molecule `COc1c(N2CCN(Cc3ccc4c(c3)OCO4)CC2)c(F)cc2c(=O)c(C(=O)O)cn(C3CC3)c12` returned an MIC of 1.57 µM (≈ 0.778 µg/mL). The same measure for `COc1c(N2CCC3(CC2)OCCO3)c(F)cc2c(=O)c(C(=O)O)cn(C3CC3)c12`: 1.86 µM (≈ 0.778 µg/mL); for `NNC(=O)c1ccncc1` [ISONIAZID]: 45.6 µM (≈ 6.25 µg/mL). With `COc1c(N2CCn3cc(C(=O)O)nc3C2)c(F)c([N+](=O)[O-])c2c(=O)c(C(=O)O)cn(C3CC3)c12`, inhibition of growth (MIC) required 1.6 µM (≈ 0.78 µg/mL). Then `CCN(CC)C(=O)C1CCCN(c2c(F)cc3c(=O)c(C(=O)O)cn(C4CC4)c3c2OC)C1` (centres undefined), with 3.39 µM (≈ 1.56 µg/mL); and `COc1c(N2CCc3ccccc3C2C(=O)NC(C)(C)C)c(F)c([N+](=O)[O-])c2c(=O)c(C(=O)O)cn(C3CC3)c12` (centres undefined), with 2.82 µM (≈ 1.56 µg/mL).

Molecule `COc1ccc(CC2C3=C(CCCC3)CCN2c2c(F)c([N+](=O)[O-])c3c(=O)c(C(=O)O)cn(C4CC4)c3c2OC)cc1` (centres undefined) showed a minimum inhibitory concentration (MIC) of 0.33 µM (≈ 0.191 µg/mL). Then `COc1c(N2CCN(C(=O)C3COc4ccccc4O3)CC2)c(F)cc2c(=O)c(C(=O)O)cn(C3CC3)c12` (centres undefined), with 0.74 µM (≈ 0.387 µg/mL); and `COc1c(N2CCN(C(=O)C3COc4ccccc4O3)CC2)c(F)c([N+](=O)[O-])c2c(=O)c(C(=O)O)cn(C3CC3)c12` (centres undefined), with 2.74 µM (≈ 1.56 µg/mL). The same measure for `COc1c(N2CCSCC2)c(F)cc2c(=O)c(C(=O)O)cn(C3CC3)c12`: 2.06 µM (≈ 0.78 µg/mL). Regarding `CCN(CC)C(=O)C1CCCN(c2c(F)c([N+](=O)[O-])c3c(=O)c(C(=O)O)cn(C4CC4)c3c2OC)C1` (centres undefined), the lowest concentration to inhibit growth (MIC) was 1.55 µM (≈ 0.782 µg/mL). In turn, `COc1c(N2CCN(C(c3ccccc3)c3ccc(Cl)cc3)CC2)c(F)c([N+](=O)[O-])c2c(=O)c(C(=O)O)cn(C3CC3)c12` (centres undefined) registered an MIC of 1.28 µM (≈ 0.777 µg/mL).
